Assay results from ChEMBL document CHEMBL1129750, “Bicyclic N-hydroxyurea inhibitors of 5-lipoxygenase: pharmacodynamic, pharmacokinetic, and in vitro metabolic studies characterizing N-hydroxy-N-(2,3-dihydro-6-(phenylmethoxy)-3-benzofuranyl)urea” (J Med Chem, 1996).
The source made the active and inactive calls. The calls are words filed in the database; no cut-off is given here.

Key:
[1] = target: T1, Polyunsaturated fatty acid 5-lipoxygenase (Mus musculus) (UniProt P48999); assay: Inhibition of leukotriene formation in A-23187-stimulated mouse whole blood using […] ex vivo, activity expressed as percent of control.; format: functional, tissue-based; parameters: scale not given: the % may be the effect or the level left
T1 sequence (whole entry): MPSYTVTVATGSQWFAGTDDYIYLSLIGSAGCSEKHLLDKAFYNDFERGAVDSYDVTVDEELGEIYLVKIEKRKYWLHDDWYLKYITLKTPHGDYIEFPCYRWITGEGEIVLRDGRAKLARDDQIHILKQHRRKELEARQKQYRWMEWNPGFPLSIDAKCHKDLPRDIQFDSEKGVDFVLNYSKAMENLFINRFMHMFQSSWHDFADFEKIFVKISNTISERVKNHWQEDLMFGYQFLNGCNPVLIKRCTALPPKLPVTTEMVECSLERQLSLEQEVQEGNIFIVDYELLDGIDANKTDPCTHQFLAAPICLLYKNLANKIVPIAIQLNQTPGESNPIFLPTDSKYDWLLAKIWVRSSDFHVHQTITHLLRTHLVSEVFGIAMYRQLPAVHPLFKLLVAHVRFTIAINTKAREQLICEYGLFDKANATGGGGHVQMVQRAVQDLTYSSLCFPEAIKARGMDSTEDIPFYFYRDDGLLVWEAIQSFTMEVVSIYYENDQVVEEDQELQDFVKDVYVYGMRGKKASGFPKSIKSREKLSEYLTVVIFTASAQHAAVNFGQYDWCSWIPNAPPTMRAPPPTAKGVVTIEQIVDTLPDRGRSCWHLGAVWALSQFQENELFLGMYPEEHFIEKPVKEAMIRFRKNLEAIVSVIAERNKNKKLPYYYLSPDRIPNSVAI

Mus musculus [2] = species: Mus musculus; assay: Compound was tested to inhibit Leukotriene formation in A-23187-stimulated mouse whole blood using […] ex vivo, activity expressed as percent of control; NS=No Stastistical Significance; format: functional, organism-based
[3] = target: T2, Polyunsaturated fatty acid 5-lipoxygenase (Rattus norvegicus, UniProt P12527); assay: Inhibitory activity against rat 5-lipoxygenase by using continuous oxygen consumption assay.
T2 sequence (P12527 whole entry): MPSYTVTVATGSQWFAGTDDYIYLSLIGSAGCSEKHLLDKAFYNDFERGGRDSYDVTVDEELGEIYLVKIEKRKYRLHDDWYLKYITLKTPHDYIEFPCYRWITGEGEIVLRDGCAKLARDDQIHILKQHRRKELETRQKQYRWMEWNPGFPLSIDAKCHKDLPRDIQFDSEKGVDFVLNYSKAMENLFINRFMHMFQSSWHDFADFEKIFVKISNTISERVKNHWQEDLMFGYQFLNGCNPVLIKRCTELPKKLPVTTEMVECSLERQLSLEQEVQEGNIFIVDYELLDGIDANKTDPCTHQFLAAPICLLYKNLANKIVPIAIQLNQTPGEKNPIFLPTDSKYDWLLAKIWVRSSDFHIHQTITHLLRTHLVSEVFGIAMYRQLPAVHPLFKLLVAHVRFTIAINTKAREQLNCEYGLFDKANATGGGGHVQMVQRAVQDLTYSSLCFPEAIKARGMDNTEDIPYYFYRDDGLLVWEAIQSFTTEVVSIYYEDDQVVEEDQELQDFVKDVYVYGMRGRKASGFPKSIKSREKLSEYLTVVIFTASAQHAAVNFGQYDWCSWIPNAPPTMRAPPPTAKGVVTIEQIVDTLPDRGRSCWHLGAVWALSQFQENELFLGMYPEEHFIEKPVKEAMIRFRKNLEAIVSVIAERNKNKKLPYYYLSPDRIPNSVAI
How it was run: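 Semipurified cytosolic 5-LO from rat basophilic leukemia (RBL-1) cells; continuous oxygen-electrode assay of oxygen consumption; IC50.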

Mus musculus [4] = assay: Maximum inhibition of LTB4 at dose 10 mg/kg in mouse; format: functional
Mus musculus [5] = assay: Percentage inhibition of LTB4 after 6 hr at dose 10 mg/kg in mouse; format: functional
Mus musculus [6] = species: Mus musculus; assay: Compound was tested to inhibit Leukotriene formation in A-23187-stimulated mouse whole blood using […] ex vivo; format: functional
Mus musculus [7] = assay: Compound was tested to inhibit Leukotriene formation in mouse sensitized with 1BD8 cells after 7 hr of compound administration, activity expressed as percent of control; format: functional; parameters: concentration or dose not given beside the values
Mus musculus [8] = species: Mus musculus; assay: Inhibition of Leukotriene formation in mouse adoptive peritoneal anaphylaxis assay ex vivo; format: functional; conditions: Mus musculus
Mus musculus [9] = species: Mus musculus; assay: Percentage inhibition of LTB4 formation after 6 hr in mouse; format: functional
Mus musculus [10] = assay: Maximum inhibition of LTB4 formation at dose 15 mg/kg in mouse; format: functional
Mus musculus [11] = assay: Compound was administered intravenously in mouse to evaluate half life; ID= Iinsufficient data to calculate parameter.; format: ADME, organism-based; conditions: in vivo, iv
How it was run: (§1)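 Male CD-1 mice given 0.5 mg/kg IV by lateral tail vein over 5–10 s, in ethanol/propylene glycol 30:70 v/v; N = 3 per time point with terminal sampling under ether. Plasma HPLC, LOQ 0.05 μg/mL. Mean concentration per time point before noncompartmental analysis. Half-life from slope of log-concentration profile; CLp = dose/AUC.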

[12] = Compound was administered intravenously in monkey to evaluate plasma clearance values; format: ADME, organism-based; conditions: simiiformes, iv
How it was run: (§2)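 IV infusion over 15 min via saphenous (monkey) or cephalic (dog) vein catheter, 1–1.4 mg/kg in 7.5% (w/v) aqueous (2-hydroxypropyl)-β-cyclodextrin; male cynomolgus monkeys and beagle dogs, N = 3. Chilled plasma analysed by HPLC. Noncompartmental parameters were estimated per animal and then averaged. CLp = dose/AUC, with AUC by linear/log-linear trapezoidal rule.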

Canis familiaris = assay: Compound was administered intravenously in dog to evaluate plasma clearance values; format: ADME, organism-based, Canis lupus familiaris; conditions: in vivo, iv; how it was run: as §2
Mus musculus [13] = assay: Maximum inhibition of LTB4 at dose 3 mg/kg in mouse; format: functional
Mus musculus [14] = assay: Percentage inhibition of LTB4 after 6 hr at dose 3 mg/kg in mouse; NS=No Stastistical Significance; format: functional, organism-based; parameters: dose 3 mg/kg
[15] = Compound was administered intravenously in mouse to evaluate plasma clearance values; format: ADME, organism-based; conditions: iv, read-out: Clp; how it was run: as §1
Homo sapiens = species: Homo sapiens; assay: Glucuronidation rates in human liver microsomes; format: functional
How it was run: (§3)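 Liver microsomes (fresh male CD-1 mouse >10 weeks, or frozen human donor) at 0.25–1.0 mg/mL protein. Incubated with 2.5 mM substrate, 15 mM [14C]UDP-glucuronic acid, 10 mM MgCl2 and 2% BSA in 100 mM sodium phosphate pH 7.4, at 37 °C for 1–4 h. Stopped with 20% acetonitrile; glucuronide quantified by HPLC. Mean of duplicates.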

Mus musculus [16] = species: Mus musculus; assay: Glucuronidation rates in mouse liver microsomes; not detected; format: functional; how it was run: as §3
Mus musculus [17] = assay: Percentage inhibition of LTB4 after 6 hr at dose 2 mg/kg in mouse; format: functional
Mus musculus [18] = assay: Maximum inhibition of LTB4 at dose 2 mg/kg in mouse; format: functional
Mus musculus [19] = species: Mus musculus; assay: Glucuronidation rates in mouse liver microsomes; format: functional; how it was run: as §3
[20] = Mus musculus, Blood, read-out: ED50

Q: Which Activity [1] does the source give for `NC(=O)N(O)C1CCc2cc(OCc3ccccc3)ccc21` (stereo in doubt; (-)2a) [listing 1 of 2 here] here?
A: 0.9%

Q: For `CCc1ccc2c(c1)cc1n2CCC1N(O)C(N)=O` (configuration not stated), which Activity (Mus musculus [2]) is on record?
A: inactive

Q: For `NC(=O)N(O)C1COc2c1ccc1ccccc21` (configuration not stated), which IC50 [3] is on record?
A: 4.2 µM

Q: For `NC(=O)N(O)C1CCCc2c1ccc1ccccc21` (configuration not stated), which IC50 [3] is on record?
A: 5.6 µM

Q: With `NC(=O)N(O)C1CCCc2ccccc21` (configuration not stated) as the compound, how does the IC50 [3] read?
A: 29 µM

Q: And the Activity [1]?
A: -30%

Q: Which IC50 [3] does the source give for `NC(=O)N(O)C1CCc2cc(Oc3ccccc3)ccc21` (configuration not stated) here?
A: 0.85 µM

Q: And the Max inhibition (Mus musculus [4])?
A: 88

Q: What about the inhibition in vivo at 10 mg/kg (Mus musculus [5]) of the same compound?
A: 57%

Q: And the Activity [1]?
A: -88%

Q: And the ED50 (Mus musculus [6]; [20])?
A: 6.4 mg/kg

Q: For `NC(=O)N(O)C1CCCc2ccc(OCc3ccccc3)cc21` (configuration not stated), which IC50 [3] is on record?
A: 1 µM

Q: What about the Activity (Mus musculus [2]) of the same compound?
A: inactive

Q: Which IC50 [3] does the source give for `COc1ccc(COc2ccc3c(c2)CCCC3N(O)C(N)=O)cc1` (configuration not stated) here?
A: 0.5 µM

Q: And the Activity (Mus musculus [7])?
A: -13%

Q: What about the ED50 (Mus musculus [8]) of the same compound?
A: 4.8 mg/kg

Q: And the Activity [1]?
A: -81%

Q: And the ED50 (Mus musculus [6]; [20])?
A: 4.8 mg/kg

Q: Which results are given for `NC(=O)N(O)C1CCCc2cc(OCc3ccccc3)ccc21` (stereo in doubt; 3a)?
A: IC50 [3]: 1.8 µM; ED50 (Mus musculus [6]; [20]): 9.9 mg/kg; Inhibition (Mus musculus [9]): 67%; Max inhibition (Mus musculus [10]): 61

Q: Which IC50 [3] does the source give for `NC(=O)N(O)C1CCCc2cc(OCc3ccc(Cl)cc3)ccc21` (configuration not stated) here?
A: 2.2 µM

Q: What about the Activity (Mus musculus [7]) of the same compound?
A: 0%

Q: And the ED50 (Mus musculus [8])?
A: 4.5 mg/kg

Q: And the Activity [1]?
A: -70%

Q: What about the ED50 (Mus musculus [6]; [20]) of the same compound?
A: 4.5 mg/kg

Q: For `NC(=O)N(O)C1CCCc2cc(OCc3ccc4ccccc4c3)ccc21` (configuration not stated), which IC50 [3] is on record?
A: 0.5 µM

Q: And the Activity (Mus musculus [2])?
A: inactive

Q: Which T1/2 (Mus musculus [11]) does the source give for `NC(=O)N(O)C1COc2cc(OCc3ccccc3)ccc21` (single isomer, unassigned; (-)) here?
A: Insufficient data

Q: And the Clp ([12]; in vivo)?
A: 10.3 mL/min

Q: What about the Clp (Canis familiaris) of the same compound?
A: 10.9 mL/min

Q: Which results are given for `NC(=O)N(O)C1COc2ccc(Oc3ccccc3)cc21` (configuration not stated)?
A: IC50 [3]: 3.5 µM; Max inhibition (Mus musculus [13]): 67; Activity [1]: -64%; ED50 (Mus musculus [6]; [20]): 1.9 mg/kg; inhibition (Mus musculus [14]): inactive

Q: Which results are given for `NC(=O)N(O)C1COc2cc(OCc3ccccc3)ccc21` (single isomer, unassigned; (+)) [listing 1 of 2 here]?
A: clearance [15]: 8.6 mL/min; clearance ([12]; plasma, read-out: Clp): 6.1 mL/min; Clp (Canis familiaris): 3.5 mL/min; ED50 (Mus musculus [6]): 0.9 mg/kg

Q: For `NC(=O)N(O)C1CCc2cc(OCc3ccccc3)ccc21` (stereo in doubt; 2a), which Activity [1] is on record?
A: -85%

Q: Which IC50 [3] does the source give for `NC(=O)N(O)C1CCc2cccc(Oc3ccccc3)c21` (configuration not stated) here?
A: 5.6 µM

Q: What does the source list for `NC(=O)N(O)C1COc2cc(OCc3ccccc3)ccc21` (single isomer, unassigned; (+)) [listing 2 of 2 here]?
A: Rate of formation (nM (mg of protein)-1) (Homo sapiens): 2.5; Rate of formation (Mus musculus [16]): inactive

Q: Which results are given for `COc1ccc(COc2ccc3c(c2)CCC3N(O)C(N)=O)cc1` (configuration not stated)?
A: IC50 [3]: 1.4 µM; Activity (Mus musculus [2]): inactive

Q: For `NC(=O)N(O)C1CCc2cc(OCc3ccccc3)ccc21` (stereo in doubt; (-)2a) [listing 2 of 2 here], which IC50 [3] is on record?
A: 0.62 µM

Q: With `CC(c1cc2ccccc2s1)N(O)C(N)=O` (configuration not stated) [ZILEUTON] as the compound, how does the Rate of formation (nM (mg of protein)-1) (Homo sapiens) read?
A: 6.8

Q: And the inhibition in vivo at 2 mg/kg (Mus musculus [17])?
A: 40%

Q: What about the Activity (Mus musculus [7]) of the same compound?
A: -10%

Q: And the Max inhibition (Mus musculus [18])?
A: 70

Q: What about the ED50 (Mus musculus [8]) of the same compound?
A: 1 mg/kg

Q: What about the Activity [1] of the same compound?
A: -78%

Q: What about the Rate of formation (nM (mg of protein)-1) (Mus musculus [19]) of the same compound?
A: 0.7

Q: What about the ED50 (Mus musculus [6]; [20]) of the same compound?
A: 1 mg/kg

Q: Which IC50 [3] does the source give for `NC(=O)N(O)C1CCCc2cc(OCc3ccccc3)ccc21` (single isomer, unassigned; (+)) here?
A: 0.76 µM
